MrgX1 PAM = human MrgX1 positive allosteric modulation, primary screen. Q96LB2. AID 588675. 310,000 tested, 0.63% active. B-score at 10 µM. MrgX1-HEK293, Fluo-4 calcium flux, FDSS; stronger effect = higher value;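 active = plate-corrected calcium response at least 3 library SD above typical, normal starting fluorescence, not activating the receptor alone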;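 also: compound read alongside a low EC10 to EC30 dose of BAM8-22 agonist; peak minus trough fluorescence over baseline measured at the second addition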
Target sequence (Q96LB2 whole entry, looked up): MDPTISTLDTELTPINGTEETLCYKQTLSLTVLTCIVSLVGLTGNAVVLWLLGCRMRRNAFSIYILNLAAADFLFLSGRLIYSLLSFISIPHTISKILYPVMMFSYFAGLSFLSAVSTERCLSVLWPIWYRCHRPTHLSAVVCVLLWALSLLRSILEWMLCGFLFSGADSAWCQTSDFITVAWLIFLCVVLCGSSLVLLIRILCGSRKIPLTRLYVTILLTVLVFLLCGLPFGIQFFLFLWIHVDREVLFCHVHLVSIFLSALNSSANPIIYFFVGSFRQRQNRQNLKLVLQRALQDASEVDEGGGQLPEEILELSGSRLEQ
MrgX1 antagonist = antagonists of human MrgX1 receptor; B-score at 10 µM; 310,000 tested, 1.3% active; MRGX1-HEK293 calcium flux, Fluo-4, BAM8-22 antagonism; stronger effect = lower value;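 active = calcium-response B-score plate-corrected more than 3 library SD below zero, starting fluorescence within 5 deviations, no agonist response on first addition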;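 also: peak minus trough fluorescence over baseline after final BAM8-22 challenge near maximal dose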
RGS4 inh = inhibitors of human RGS4 | B-score at 10 µM | AID 463165 | P49798 | 310,000 tested, 0.45% active | HEK293 M3R/RGS4 inducible, Fluo-4 calcium flux; stronger effect = higher value; triggered by carbachol at its EC20;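 active = B-score, a plate-corrected calcium signal, over three deviations above library mean, with baseline fluorescence within five deviations of library mean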;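 also: RGS4 expression induced by doxycycline in cells with stable M3 receptor; B-score is computed from the integrated fluorescence ratio over baseline after carbachol; higher B-score means a larger calcium signal and so more RGS4 inhibition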
Target sequence (P49798 whole entry, looked up): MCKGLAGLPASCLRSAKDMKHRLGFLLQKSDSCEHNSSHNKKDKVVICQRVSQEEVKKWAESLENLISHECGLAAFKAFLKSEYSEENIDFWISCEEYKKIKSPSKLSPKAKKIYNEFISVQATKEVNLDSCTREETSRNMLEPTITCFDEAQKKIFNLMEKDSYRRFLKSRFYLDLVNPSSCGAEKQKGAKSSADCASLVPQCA
MrgX1 agonist = activates human MrgX1 receptor signaling; Q96LB2; MrgX1-HEK293 cells, Fluo-4 calcium fluorescence, agonist mode; stronger effect = higher value; B-score at 10 µM; 310,000 tested, 0.44% active; AID 588627;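 active = calcium response B-score plate-corrected fluorescence ratio at least 3 library SD, with starting fluorescence B-score inside 5 SD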
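Material – MrgX1-expressing HEK293 cells · Input – 15,000 cells seeded per well · Dosing – compound as first of three additions · Times – overnight seeding, then 1 h dark dye loading · Measured by – kinetic Fluo-4 NW fluorescence of intracellular calcium · Read-out – B-scored fluorescence response ratio · Benchmarks – positive and negative control wells on each plate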
RGS4 act = potentiators or activators of RGS4. HEK293 M3R/inducible RGS4, carbachol calcium flux Fluo4; stronger effect = lower value. B-score at 10 µM. 310,000 tested, 0.92% active. AID 463111;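 active = B-score of the integrated calcium signal more than 4 SD below the library mean, with starting fluorescence not abnormally high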;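 also: negative B-score means reduced calcium response which marks RGS4 activation or potentiation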
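test system = M3R-expressing HEK293 line, RGS4 induced by doxycycline | probe or stimulus = carbachol at ECmax as muscarinic agonist stimulus | timing = dye loading 30 min 37 °C, buffer rest 30 min RT | signal = calcium dye Fluo4 fluorescence | evaluation = B score from integrated fluorescence ratio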
MrgX1 PAM conf = reconfirmed allosteric activator of human MrgX1 receptor; shares compounds with MrgX1 PAM; MrgX1-HEK293, Fluo-4 calcium fluorescence, FDSS; activation (ratio percentage), % at 10 µM; 1,200 tested, 13% active;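 active = ratio at least 3 SD above the weak peptide control, stable starting fluorescence, no direct agonism earlier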;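 also: compound followed by low BAM8-22 agonist challenge near EC20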
HEK293 Ca flux = counter-screen for MrgX1 antagonists: effect in parental HEK293 cells | Fluo-4 calcium fluorescence, FDSS | shares compounds with MrgX1 antagonist | 4,000 tested, 2% active | fluorescence ratio F(max-min)/F0 at 10 µM;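 active = duplicate-averaged calcium fluorescence ratio at least three times the standard deviation of buffer wells, a nonspecific response in parental cells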
HEK293 Ca counter = counter-screen for MrgX1 allosteric activators: effect in parental HEK293 cells. shares compounds with MrgX1 antagonist. AID 624114. 4,000 tested, 0.4% active. parental HEK293 calcium flux, Fluo-4 fluorescence ratio; stronger effect = higher value. fluorescence ratio F(max-min)/F0 at 10 µM;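 active = calcium fluorescence ratio, averaged over duplicates, at least 3 SD of the buffer-well ratio, meaning a nonspecific response in receptor-free cells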;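 also: untransfected parental HEK293 lacking MrgX1 used as counterscreen for MrgX1 allosteric activators; fluorescence change taken during the second addition on a kinetic imager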
HEK293 Ca cntr2 = counter-screen for MrgX1 activators: effect in parental HEK293 cells. shares compounds with MrgX1 antagonist. Fluo-4 calcium fluorescence (FDSS); stronger effect = higher value. fluorescence ratio F(max-min)/F0 at 10 µM. 4,000 tested, 8.7% active. AID 624115;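 active = calcium fluorescence ratio at least three times the spread of buffer wells, meaning a non-specific response in parental cells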
Numbers without * were called inactive; i = inactive; . = not tested or not shown. The list is not random: actives were taken first. Their share in the collection is about 3.5%.

SMILES | MrgX1 PAM | MrgX1 antagonist | RGS4 inh | MrgX1 agonist | RGS4 act | MrgX1 PAM conf | HEK293 Ca flux | HEK293 Ca counter | HEK293 Ca cntr2
CSCC[C@H](NC(=O)N1CCn2c1nc1ccccc12)C(=O)N1CCCCC1 | 10* | i | i | i | i | i | i | i | i
CCCSc1nc(C)c2cc(C)cc(C)c2n1 | i | i | i | i | i | . | . | . | .
CCOc1ccc(C(=O)NCC(=O)OCC(=O)N2CCC(C)CC2)cc1 | 8* | i | i | i | i | i | i | i | i
CCOc1ccc(-c2nc(CSCC(=O)NC3CCCc4ccccc43)c(C)o2)cc1 (stereo not drawn) | i | i | i | i | i | . | . | . | .
Cc1nc(Nc2ccc(Cl)cc2Cl)sc1C(=O)Nc1ccccc1 | i | i | i | i | i | . | . | . | .
O=C(c1ccco1)N1CCN(c2ncnc3scc(-c4ccc(F)cc4)c23)CC1 | i | i | i | i | i | . | . | . | .
CCN(CC(=O)Nc1c(F)cccc1F)C(=O)Cc1csc(-c2ccccc2)n1 | 7.5* | i | i | i | i | i | i | i | i
CCC1C(=NO)C(CC)C(c2ccccc2)NC1c1ccccc1 (stereo not drawn) | 23* | i | i | i | i | i | i | i | i
CCCCCCn1c(N2CCCC2)nc2c1c(=O)n(C)c(=O)n2C | 7.7* | i | i | i | i | i | i | i | i
CC(=O)c1sc(N2CCOCC2)nc1-c1ccccc1 | 12* | i | i | i | i | i | i | i | i
O=C(CC12CC3CC(CC(C3)C1)C2)NC1CC1 | i | i | i | i | i | . | . | . | .
COc1cc(OC)cc(C2=NC3(CCC(C)CC3)NC2=S)c1 (stereo not drawn) | 6.6* | i | i | i | i | i | i | i | i
COC(=O)C1CCCN1C(=O)COc1ccc(Cl)cc1Br (stereo not drawn) | i | i | i | i | i | . | . | . | .
Cc1c(C)n(CC(O)CN2C(=O)c3ccccc3S2(=O)=O)c2ccccc12 (stereo not drawn) | 10* | i | i | i | i | i | i | i | i
COCc1cc(N2CCOCC2)nc(-c2ccccc2)n1 | i | i | i | i | i | . | . | . | .
COc1ccc(-c2csc3nc(-c4cccnc4)nc(Cl)c23)cc1OC | 6.7* | i | i | i | i | 3.9%* | i | i | i
Nc1c(C(=O)N2CCCCCC2)oc2ccccc12 | 10* | i | i | i | i | i | i | i | i
COC(=O)CNC(=O)CSc1nc2sc(-c3ccccc3)cc2c(=O)n1-c1ccccc1 | 11* | i | i | i | i | i | i | i | i
O=C(NCCO)Nc1ccc2nsnc2c1 | i | i | i | i | i | . | . | . | .
O=C(O)CSc1ncnc2scc(-c3ccc(Br)cc3)c12 | 10* | i | i | i | i | i | i | i | i
COCC(C)n1c(SCC(=O)c2cc(C)n(C)c2C)nc2ccccc2c1=O (stereo not drawn) | 13* | i | i | i | i | i | i | i | i
CCCc1cc(C(N)=O)c(NC(=O)c2ccoc2C)s1 | 8.7* | i | i | i | i | i | i | i | i
COC(=O)[C@@H](Cc1c[nH]c2ccccc12)NC(=O)c1cc(=O)[nH]c2ccccc12 | i | i | i | i | i | . | . | . | .
CC(NC(=O)c1ccc(N)cc1)c1ccccc1 (stereo not drawn) | 7.4* | i | i | i | i | i | i | i | i
O=C(c1ccc(Br)cc1)N1CCN(Cc2ccccc2)CC1 | 6.5* | i | i | i | i | i | i | i | i
SMILES | MrgX1 PAM | MrgX1 antagonist | RGS4 inh | MrgX1 agonist | RGS4 act | MrgX1 PAM conf | HEK293 Ca flux | HEK293 Ca counter | HEK293 Ca cntr2
CCC(C)(C)n1nnnc1C(c1ccc(Cl)cc1)N1CCN(C)CC1 (stereo not drawn) | 11* | i | i | i | i | i | i | i | i
Cc1ccc(C)c(N2CCN(C(=O)c3csc(C)c3C)CC2)c1 | 6.9* | i | i | i | i | i | i | i | i
CCCn1c(=O)c(C(=O)NCCCc2ccccc2)c(O)c2ccccc21 | 6.8* | i | i | i | i | i | i | i | i
COCc1cc(Sc2ccc(Cl)cc2)nc(C)n1 | 8.4* | i | i | i | i | i | i | i | i
CS(=O)(=O)c1ccc2nc(NC(=O)C3=NN(c4ccccc4)C(=O)CC3)sc2c1 | i | i | i | i | i | . | . | . | .
CCOC(=O)N1CCN(C(=O)CN(c2ccc(OCc3ccccc3)cc2)S(C)(=O)=O)CC1 | i | i | i | i | i | . | . | . | .
CCCCn1c(SCC(=O)Nc2cc(C)on2)nc2c1c(=O)n(C)c(=O)n2C | i | i | i | i | i | . | . | . | .
O=C1CC(c2cccc(Cl)c2)C(n2cncn2)C(=O)C1C1NCCc2ccccc21 (stereo not drawn) | i | i | i | i | i | . | . | . | .
CCN1C(=O)C(CC(=O)Nc2ccc(F)cc2)N(Cc2ccco2)C1=S (stereo not drawn) | 9.2* | i | i | i | i | i | i | i | i
C=CCN(CC=C)C(=S)NC(=O)c1ccc(C)c(Br)c1 | 8.3* | i | i | i | i | i | i | i | i
CCC(C)NC(=O)c1cc(Sc2nnc(C)s2)nc2ccccc12 (stereo not drawn) | i | i | i | i | i | . | . | . | .
CC(=O)Nc1ccc(SCCCC(=O)c2ccccc2)cc1 | i | i | i | i | i | . | . | . | .
Cc1nn(-c2ccccc2)nc1C(=O)Nc1nnc(C(F)(F)F)s1 | 6.5* | i | i | i | i | i | i | i | 68*
COc1ccc(C(=O)c2ccc(N(C)C)cc2)c(OC)c1 | 8.7* | i | i | i | i | i | i | i | i

Screening results deposited in PubChem BioAssay by Johns Hopkins Ion Channel Center.
